Measured values from different studies.
Protocols differ between the studies behind these lines.
Organism: Bacillus subtilis
Effect on: microbial growth

`O=C(O)CN1C(=O)/C(=C/c2c3ccccc3c(-c3ccc(N(c4ccccc4)c4ccccc4)cc3)c3ccccc23)NC1=S` has an MIC of over 1000 µg/mL (broth dilution; ATCC6633).
For `O=C(O)c1ccc(-n2cc(/C=N/Nc3cccc(Cl)c3)c(-c3cccc(F)c3)n2)cc1`, the MIC was 12.5 µg/mL (ATCC6623).
`CSc1ccc(/C=C/c2cc(/C=C3\Sc4ccccc4N3CCCN3CCCC3)c3ccccc3[n+]2C)cc1.[I-]` gave an MIC of 16 µg/mL (broth dilution; 168).
`O=C(O)c1ccc(-n2cc(/C=N/Nc3ccc(F)cc3)c(-c3ccc(F)cc3)n2)cc1` gave an MIC of 25 µg/mL (ATCC6623).
`O=C(O)c1cc(O)c(O)c(OC(=O)c2cc(O)c(O)c(O)c2)c1` has an MIC of over 200 µM (broth dilution; ATCC6633).
`CCCCCC/C=C\CCCCCCCCCc1cc(O)cc(O)c1` gave an MIC of over 64 µg/mL (broth dilution; 168).
`C[C@@H](O)[C@H]1C(=O)N2C(C(=O)O)=C(S[C@@H]3CN[C@H](C(=O)N(C)C)C3)[C@H](C)[C@H]12` has an MIC of 0.0625 µg/mL (broth dilution; 24 h).
`CNC(=O)c1cc(Oc2ccc(NC(=O)Nc3ccc(Cl)c(C(F)(F)F)c3)cc2)ccn1` gave an MIC of 5 µM (168).
The MIC of `Cc1ccc(NCc2ccc(Oc3ccccn3)cc2)cc1` is reported as 1.8 µg/mL.
With `NC[C@H]1O[C@H](O[C@H]2[C@H](O)[C@@H](O[C@H]3O[C@H](CO)[C@@H](O)[C@H](N)[C@H]3O)[C@H](N)C[C@@H]2N)[C@H](O)[C@@H](O)[C@@H]1O` the MIC was 2 to 4 µg/mL.
The MIC of `CCCCCC[P+](/C=C(/c1ccccc1)c1cc(Cl)ccc1OC)(CCCCCC)CCCCCC` is reported as 2 µM (21 h).
`O=C(O)CN1C(=O)/C(=C/c2ccc(-c3ccc(N(c4ccccc4)c4ccccc4)cc3)cc2)NC1=S` has an MIC of 3.9 µg/mL (broth dilution; ATCC6633).
With `Cc1ccccc1NCc1ccc(Oc2ccccn2)cc1` the MIC was 1.8 µg/mL.
For `CCCCCCC[P+](/C=C(/c1ccccc1)c1cc(Cl)ccc1O)(CCCCCCC)CCCCCCC`, the MIC was 10 µM (21 h).
With `C/C=C(\C)c1cc(OC(=O)c2c(C)c(Cl)c(O)c(Cl)c2O)c(C)c(O)c1C(=O)O` the MIC was 64 µg/mL (broth dilution; BS01).
`CC1=NN(CNC(=O)c2ccccn2)C(=O)C1=NNn1c(-c2ccccc2)nc2ccccc2c1=O` has an MIC of 104 µM (broth dilution; 24 h).
`C[n+]1c(/C=C/c2ccc(O)cc2)cc(/C=C2\Sc3ccccc3N2CCCN2CCOCC2)c2ccccc21.[I-]` has an MIC of 4 µg/mL (broth dilution; 168).
`CC1=NN(CNc2ccc(Cl)cc2)C(=O)C1=NNn1c(-c2ccccc2)nc2ccccc2c1=O` gave an MIC of 103 µM (broth dilution; 24 h).
`C[n+]1c(/C=C/c2ccc(O)cc2)cc(/C=C2\Sc3ccccc3N2CCCN2CCCC2)c2ccccc21.[I-]` has an MIC of 16 µg/mL (broth dilution; 168).
`Clc1ccc(NCc2ccc(Oc3ccccn3)cc2)cc1` has an MIC of over 6.2 µg/mL.
The MIC of `C[n+]1ccc(/C=C2\Sc3ccccc3N2CCCN2CCCCC2)c2ccccc21.[I-]` is reported as 16 µg/mL (broth dilution; 168).
The MIC of `CC1=NN(CNC(=O)c2ccccc2)C(=O)C1=NNn1c(-c2ccccc2)nc2ccccc2c1=O` is reported as 51.9 µM (broth dilution; 24 h).
`O=C(O)c1ccc(-n2cc(/C=N/Nc3cccc(Br)c3)c(-c3cccc(F)c3)n2)cc1` gave an MIC of 12.5 µg/mL (ATCC6623).
For `C/C=C(\C)c1cc(OC(=O)c2c(O)c(C)c(O)c(Cl)c2/C(C)=C/C)c(C)c(O)c1C(=O)O`, the MIC was 32 µg/mL (broth dilution; BS01).
With `COc1ccc(NCc2ccc(Oc3ccccn3)cc2)cc1` the MIC was over 6.24 µg/mL.
The MIC of `Cc1cc(/C=C2\Sc3ccccc3N2CCCN2CCC(C)CC2)c2ccccc2[n+]1C.[I-]` is reported as 1 µg/mL (broth dilution; 168).
`O=C(O)c1ccc(-n2cc(/C=N/Nc3c(F)c(F)c(F)c(F)c3F)c(-c3cccc(F)c3)n2)cc1` has an MIC of 6.25 µg/mL (ATCC6623).
The MIC of `CCCCCCCCOC(=O)c1cc(O)c(O)c(O)c1` is reported as 12.5 to 25 µM (broth dilution; ATCC6633).
`O=C1NC(=S)N/C1=C\c1c2ccccc2c(-c2ccc(N(c3ccccc3)c3ccccc3)cc2)c2ccccc12` gave an MIC of over 1000 µg/mL (broth dilution; ATCC6633).
`O=C(O)c1ccc(-n2cc(/C=N/N(Cc3ccccc3)Cc3ccccc3)c(-c3ccc(F)cc3)n2)cc1` gave an MIC of 6.25 µg/mL (ATCC6623).
`CC(=O)NCN1N=C(C)C(=NNn2c(-c3ccccc3)nc3ccccc3c2=O)C1=O` has an MIC of 59.9 µM (broth dilution; 24 h).
`CCCCCC[P+](/C=C(/c1ccccc1)c1cc(Cl)ccc1O)(CCCCCC)CCCCCC` has an MIC of 2 µM (21 h).
For `O=C(O)CN1C(=O)/C(=C/c2c3ccccc3c(-c3ccc(N(c4ccccc4)c4ccccc4)cc3)c3ccccc23)SC1=S`, the MIC was over 1000 µg/mL (broth dilution; ATCC6633).
The MIC of `COc1cccc(OC)c1C(=O)N[C@@H]1C(=O)N2[C@@H]1SC(C)(C)[C@@H]2C(=O)O` is reported as 0.625 µg/mL (broth dilution; 168).
The MIC of `CCC[P+](/C=C(/c1ccccc1)c1cc(Cl)ccc1O)(CCC)CCC` is reported as over 40 µM (21 h).
`COc1cccc(NCc2ccc(Oc3ccccn3)cc2)c1` gave an MIC of 1.6 µg/mL.
For `O=C(O)c1ccc(-n2cc(/C=N/N(Cc3ccccc3)c3ccccc3)c(-c3cccc(F)c3)n2)cc1`, the MIC was 1.56 µg/mL (ATCC6623).
`c1ccc(NCc2ccc(Oc3ccccn3)cc2)cc1` has an MIC of 1.6 µg/mL.
For `O=C(O)c1ccc(-n2cc(/C=N/Nc3c(F)c(F)cc(F)c3F)c(-c3cccc(F)c3)n2)cc1`, the MIC was 12.5 µg/mL (ATCC6623).
For `C/C=C(\C)c1cc(O)c(C)c(OC(=O)c2c(C)cc(O)c(Cl)c2O)c1`, the MIC was 4 µg/mL (broth dilution; BS01).
`O=C1NC(=S)S/C1=C\c1c2ccccc2c(-c2ccc(N(c3ccccc3)c3ccccc3)cc2)c2ccccc12` gave an MIC of over 1000 µg/mL (broth dilution; ATCC6633).
With `C[n+]1c(/C=C/c2c[nH]c3ccccc23)cc(/C=C2\Sc3ccccc3N2CCCN2CCOCC2)c2ccccc21.[I-]` the MIC was 8 µg/mL (broth dilution; 168).
With `CN[C@H](CC(C)C)C(=O)N[C@H]1C(=O)N[C@@H](CC(N)=O)C(=O)N[C@H]2C(=O)N[C@H]3C(=O)N[C@H](C(=O)N[C@H](C(=O)O)c4cc(O)cc(O)c4-c4cc3ccc4O)[C@H](O)c3ccc(c(Cl)c3)Oc3cc2cc(c3O[C@@H]2O[C@H](CO)[C@@H](O)[C@H](O)[C@H]2O[C@H]2C[C@](C)(N)[C@H](O)[C@H](C)O2)Oc2ccc(cc2Cl)[C@H]1O` the MIC was 0.24 µg/mL (broth dilution; ATCC6633).
`Fc1ccc(NCc2ccc(Oc3ccccn3)cc2)cc1` has an MIC of 1.6 µg/mL.
For `O=C(O)c1ccc(-n2cc(/C=N/Nc3ccc(Br)cc3)c(-c3cccc(F)c3)n2)cc1`, the MIC was 12.5 µg/mL (ATCC6623).
`O=C1NC(=S)N/C1=C\c1ccc(-c2ccc(N(c3ccccc3)c3ccccc3)cc2)cc1` has an MIC of over 1000 µg/mL (broth dilution; ATCC6633).
